This note sets out measurements from ChEMBL document CHEMBL1136492, “Design and syntheses of melanocortin subtype-4 receptor agonists: evolution of the pyridazinone archetype” (Bioorg Med Chem Lett, 2003).

The target in experiment [1] is T1, Melanocortin receptor 4 (Homo sapiens, UniProt P32245). The experiment in a line: Concentration required to inhibit binding of [125I]-NDP-alpha-MSH from membranes prepared from CHO cells expressing human melanocortin subtype-4-receptor (MC4R). Type of experiment: cell membranes. The method in brief:
(§1)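 Competition binding using membranes from CHO cells expressing human MC4R, with [125I]-NDP-α-MSH as radioligand. IC50 is the compound concentration that inhibits radioligand binding by 50%. Values are means of at least two separate experiments.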

For experiment [2], the target named is T1, Melanocortin receptor 4. The experiment in a line: Effective concentration for cAMP accumulation relative to alpha-MSH at human MC4R. It is filed as functional. In short, it runs like this:
(§2)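 cAMP accumulation at human MC4R, measured relative to α-MSH. EC50 is the inflection point of the cAMP dose-response curve. Where no EC50 is given, the value is the accumulation at the highest concentration tested. %Max is the accumulation at 10 µM compound relative to α-MSH. Values are means of at least two separate experiments.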

Experiment [3] addresses T1, Melanocortin receptor 4. The experiment in a line: Percentage of cAMP accumulation of compound relative to alpha-MSH, at human MC4R. It is filed as functional. The method in brief:
as §2

Experiment [4] addresses T1, Melanocortin receptor 4. The experiment in a line: Percentage of cAMP accumulation at 10 uM of compound relative to alpha-MSH, at human MC4R. Type of experiment: functional. The method in brief: as §2
Experiment [5] concerns the target T1, Melanocortin receptor 4. The experiment in a line: Concentration required to inhibit binding of [125I]NDP-alpha-MSH from membranes prepared from CHO cells expressing human MC4R. It is filed as cell membranes. The method in brief:
as §1

Experiment [6] has as its target Melanocortin receptor 5 (Homo sapiens, UniProt P33032). The experiment in a line: Concentration required to inhibit binding of [125I]NDP-alpha-MSH from membranes prepared from CHO cells expressing human melanocortin subtype-5-receptor (MC5R). Type of experiment: cell membranes.
The target of experiment [7] is Melanocortin receptor 3 (Homo sapiens, UniProt P41968). The experiment in a line: Concentration required to inhibit binding of [125I]NDP-alpha-MSH from membranes prepared from CHO cells expressing human melanocortin subtype-3-receptor (MC3R). It is filed as cell membranes.
Melanocortin receptor 3, sequence (P41968 whole entry): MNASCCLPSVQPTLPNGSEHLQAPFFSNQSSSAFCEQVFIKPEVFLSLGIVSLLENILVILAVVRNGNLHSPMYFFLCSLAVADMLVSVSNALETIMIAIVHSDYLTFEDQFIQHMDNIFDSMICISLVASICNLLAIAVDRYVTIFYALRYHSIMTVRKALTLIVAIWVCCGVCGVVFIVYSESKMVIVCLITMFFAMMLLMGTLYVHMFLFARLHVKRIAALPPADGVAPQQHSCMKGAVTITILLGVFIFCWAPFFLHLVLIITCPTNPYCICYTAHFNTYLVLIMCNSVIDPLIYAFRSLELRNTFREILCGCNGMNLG

T1 sequence (P32245 whole entry): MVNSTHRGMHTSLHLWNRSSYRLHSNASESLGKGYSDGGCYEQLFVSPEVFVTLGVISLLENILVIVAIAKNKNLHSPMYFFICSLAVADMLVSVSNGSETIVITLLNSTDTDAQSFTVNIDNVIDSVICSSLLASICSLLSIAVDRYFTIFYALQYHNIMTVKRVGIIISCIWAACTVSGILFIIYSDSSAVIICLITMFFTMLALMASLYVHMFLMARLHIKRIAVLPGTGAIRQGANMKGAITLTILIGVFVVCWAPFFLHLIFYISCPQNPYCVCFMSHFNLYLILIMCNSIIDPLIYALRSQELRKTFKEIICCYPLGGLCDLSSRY
Melanocortin receptor 5, sequence (P33032 whole entry): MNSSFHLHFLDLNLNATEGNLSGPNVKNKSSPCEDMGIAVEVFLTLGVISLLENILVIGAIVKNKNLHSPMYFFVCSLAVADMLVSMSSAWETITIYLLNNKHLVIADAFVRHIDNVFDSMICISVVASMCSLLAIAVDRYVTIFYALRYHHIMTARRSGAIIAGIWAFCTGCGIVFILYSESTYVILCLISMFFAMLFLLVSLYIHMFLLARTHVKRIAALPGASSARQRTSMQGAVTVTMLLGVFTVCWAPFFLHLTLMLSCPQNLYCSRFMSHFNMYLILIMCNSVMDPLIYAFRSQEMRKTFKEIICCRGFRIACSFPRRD

`COc1ccc(-n2nc(Sc3ccc(Cl)cc3)cc(CCC(C)NC(=O)[C@H]3CNCC[C@@H]3c3ccccc3)c2=O)cc1` (stereo partly drawn) yielded an IC50 in experiment [1] of 41 nM. The compound further gave an EC50 in experiment [2] of 227 nM. Further, the Max in experiment [3] came to 82%.
As for `COc1ccc(-n2nc(Sc3ccc(Cl)cc3)cc(CCC(=O)N[C@@H]3CCc4ccccc4NC3=O)c2=O)cc1`, the IC50 in experiment [1] is 144 nM. Besides, in experiment [2], it took 3060 nM to reach a half-maximal effect (EC50). Besides, in experiment [3], the Max came to 34%.
As for `COc1ccc(-n2nc(Sc3ccc(Cl)cc3)cc(CC[C@@H](C)NC(=O)[C@H]3CNCC[C@H]3c3ccccc3)c2=O)cc1`, the Max in experiment [4] is 54%. Also, the IC50 in experiment [1] turned out to be 2240 nM. The compound also gave an EC50 in experiment [2] of 4050 nM.
The compound `COc1ccc(-n2nc(Sc3ccc(Cl)cc3)cc(CCC(=O)NCCOc3ccccc3)c2=O)cc1` had a Max in experiment [4] of 15%. This compound showed an IC50 in experiment [5] of 5600 nM.
In experiment [4], `COc1ccc(-n2nc(Sc3ccc(Cl)cc3)cc(CC[C@@H](C)NC(=O)[C@@H]3CNCC[C@H]3c3ccccc3)c2=O)cc1` had a Max of 32%. Further, the IC50 in experiment [1] was determined as 2060 nM. The compound further yielded an EC50 in experiment [2] greater than 5000 nM.
`COc1ccc(-n2nc(Sc3ccc(Cl)cc3)cc(CC[C@H](C)NC(=O)[C@@H]3CNCC[C@H]3c3ccccc3)c2=O)cc1` returned a Max in experiment [4] of 5%. This compound came in with an IC50 in experiment [1] of 2990 nM.
For `COc1ccc(-n2nc(Sc3ccc(Cl)cc3)cc(CC[C@@H](C)NC(=O)[C@H]3CNCC[C@@H]3c3ccccc3)c2=O)cc1`, the Max in experiment [4] is 77%. In addition, the figures for the 50% inhibitory concentration (IC50) in experiment [1], in experiment [6] and in experiment [7] were 33 nM, 1410 nM and 2170 nM, respectively. In experiment [2], this compound returned an EC50 of 177 nM.
For the compound `COc1ccc(-n2nc(Sc3ccc(Cl)cc3)cc(C(C)CCNC(=O)[C@H]3CNCC[C@@H]3c3ccccc3)c2=O)cc1` (stereo partly drawn), the IC50 in experiment [1] came to 3930 nM. Also, the EC50 in experiment [2] was greater than 5000 nM. For the same compound, the Max in experiment [3] came out at 31%.
As for `COc1ccc(-n2nc(Sc3ccc(Cl)cc3)cc(CCCNC(=O)[C@H]3CNCC[C@@H]3c3ccccc3)c2=O)cc1`, in experiment [1], the IC50 came out at 1970 nM. Besides, in experiment [2], the EC50 was 500 nM. The compound further had a Max in experiment [3] of 20%.
`COc1ccc(-n2nc(Sc3ccc(Cl)cc3)cc(CCC(=O)NC3CCCCNC3=O)c2=O)cc1` (stereo not drawn) yielded a Max in experiment [4] of 0%. This compound also gave an IC50 in experiment [5] of 2.27 nM.
In turn, `COc1ccc(-n2nc(Sc3ccc(Cl)cc3)cc(CC(C)CNC(=O)[C@H]3CNCC[C@@H]3c3ccccc3)c2=O)cc1` (stereo partly drawn) showed an IC50 in experiment [1] of 2170 nM. In experiment [2], this compound gave a concentration for a half-maximal effect (EC50) greater than 5000 nM. The same compound displayed a Max in experiment [3] of 35%.
Taken in the same sequence, the figures for `COc1ccc(-n2nc(Sc3ccc(Cl)cc3)cc(CC[C@H](C)NC(=O)[C@H]3CNC[C@@H]3c3ccccc3)c2=O)cc1` were 975 nM, 5800 nM and 67%.
Take `COc1ccc(-n2nc(Sc3ccc(Cl)cc3)cc(CC[C@H](C)NC(=O)[C@H]3CNCC[C@H]3c3ccccc3)c2=O)cc1`: the Max in experiment [4] was determined as 13%. The IC50 in experiment [1] was 9020 nM.
`COc1ccc(-n2nc(Sc3ccc(Cl)cc3)cc(CC[C@H](C)NC(=O)[C@H]3CNCC[C@@H]3c3ccccc3)c2=O)cc1` came in with a Max in experiment [4] of 65%. The same compound registered an IC50 in experiment [1] of 1200 nM. The compound also returned a half-maximal effective concentration (EC50) in experiment [2] of 1730 nM.
Compound `COc1ccc(-n2nc(Sc3ccc(Cl)cc3)cc(CCCNC(=O)[C@H]3CNC[C@@H]3c3ccccc3)c2=O)cc1` showed a concentration for half-maximal inhibition (IC50) in experiment [1] of 1240 nM. The compound also came in with an EC50 in experiment [2] of 820 nM. This compound came in with a Max in experiment [3] of 22%.
Taken in the same sequence, the figures for `COc1ccc(-n2nc(Sc3ccc(Cl)cc3)cc(CCCNC(=O)[C@H]3CCNC[C@@H]3c3ccccc3)c2=O)cc1` were 2750 nM, greater than 5000 nM and 28%.
Turning to `COc1ccc(-n2nc(Sc3ccc(Cl)cc3)cc(CC[C@H](C)NC(=O)[C@@H]3CNCC[C@@H]3c3ccccc3)c2=O)cc1`, the Max in experiment [4] was 12%.
With `COc1ccc(-n2nc(Sc3ccc(Cl)cc3)cc(CC[C@@H](C)NC(=O)[C@H]3CNC[C@@H]3c3ccccc3)c2=O)cc1` [listing 1 of 3 here], the results for the Max in experiment [4] and in experiment [3] were 103% and 97%, respectively.
As for `O=C(N[C@H](Cc1ccc(Cl)cc1)C(=O)N1CCC(Cn2cncn2)(C2CCCCC2)CC1)[C@H]1CCc2ccccc2N1`, in experiment [1], the IC50 was found to be 1.2 nM. Further, the Max in experiment [3] came to 97%.
`COc1ccc(-n2nc(Sc3ccc(Cl)cc3)cc(CC[C@@H](C)NC(=O)[C@@H]3CNCC[C@@H]3c3ccccc3)c2=O)cc1` came in with a Max in experiment [4] of 38%. In experiment [2], this compound registered an EC50 greater than 5000 nM.
For the compound `COc1ccc(-n2nc(Sc3ccc(Cl)cc3)cc(CC[C@@H](C)NC(=O)[C@H]3CNC[C@@H]3c3ccccc3)c2=O)cc1` [listing 2 of 3 here], the IC50 in experiment [1] was 190 nM. In experiment [2], this compound gave an EC50 of 405 nM.
Regarding `COc1ccc(-n2nc(Sc3ccc(Cl)cc3)cc(CC[C@@H](C)NC(=O)[C@H]3CNC[C@@H]3c3ccccc3)c2=O)cc1` [listing 3 of 3 here], the IC50 in experiment [1] was 380 nM. The EC50 in experiment [2] amounted to 250 nM.
Compound `COc1ccc(-n2nc(Sc3ccc(Cl)cc3)cc(CC[C@@H](C)NC(=O)[C@H]3CCNC[C@@H]3c3ccccc3)c2=O)cc1` displayed a Max in experiment [4] of 85%. Moreover, the IC50 in experiment [1] stood at 130 nM. Moreover, in experiment [2], the EC50 stood at 237 nM.
Compound `COc1ccc(-n2nc(Sc3ccc(Cl)cc3)cc(CCC(C)NC(=O)[C@H]3CCNC[C@@H]3c3ccccc3)c2=O)cc1` (stereo partly drawn) displayed an IC50 in experiment [1] of 339 nM. The same compound had an EC50 in experiment [2] of 260 nM. The compound further returned a Max in experiment [3] of 79%.
